Calls of active or inactive are those of the source. The calls are words filed in the database; no cut-off is given here.
Key:
[1] = molecular target: T1, von Hippel-Lindau disease tumor suppressor/Histone-lysine N-methyltransferase EZH2 (Homo sapiens, UniProt Q15910+P40337); experiment: PROTAC activity at VHL/EZH2 degradation in hMLLr AML cell line EOL1 cells assessed as protein degradation at 0.1 uM measured after 24 hrs by Western blot analysis; format: cell-based
Method in brief: (§1)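 Cells were seeded at 0.5–2 million per well and treated for 24 h, or for the stated times at 300 nM in the time course. Lysis was in RIPA with protease inhibitors; ~10 μg protein was run on SDS-PAGE and blotted to PVDF. Detection used fluorescent immunoblotting for EZH2, EED and SUZ12, with β-actin as loading control. Blots are representative of two biological experiments.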

[2] = molecular target: von Hippel-Lindau disease tumor suppressor/Polycomb protein EED (Homo sapiens) (UniProt O75530+P40337); experiment: PROTAC activity at VHL/EED degradation in MLLr AML cell line human EOL1 cells assessed as protein degradation at 1 to 1000 nM measured after 1 to 24 hrs by Western blot analysis; format: cell-based; settings: dose 1-1000 nM, time 1-24 hrs; method in brief: as §1
Sequence of von Hippel-Lindau disease tumor suppressor/Polycomb protein EED (Homo sapiens) (O75530 2-441 limits assumed): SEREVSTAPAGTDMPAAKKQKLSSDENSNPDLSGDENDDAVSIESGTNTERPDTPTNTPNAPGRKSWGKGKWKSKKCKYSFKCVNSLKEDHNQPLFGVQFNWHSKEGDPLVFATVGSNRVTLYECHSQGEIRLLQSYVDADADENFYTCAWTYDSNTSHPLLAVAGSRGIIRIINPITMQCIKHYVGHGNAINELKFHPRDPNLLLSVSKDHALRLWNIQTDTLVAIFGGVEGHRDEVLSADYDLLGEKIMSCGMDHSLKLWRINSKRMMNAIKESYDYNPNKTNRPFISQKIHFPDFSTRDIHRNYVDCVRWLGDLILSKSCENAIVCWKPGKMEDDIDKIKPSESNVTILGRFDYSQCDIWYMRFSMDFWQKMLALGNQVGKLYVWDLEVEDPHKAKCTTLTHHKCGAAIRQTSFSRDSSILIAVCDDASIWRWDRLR
Sequence of von Hippel-Lindau disease tumor suppressor/Polycomb protein EED (Homo sapiens) (P40337 whole entry partner): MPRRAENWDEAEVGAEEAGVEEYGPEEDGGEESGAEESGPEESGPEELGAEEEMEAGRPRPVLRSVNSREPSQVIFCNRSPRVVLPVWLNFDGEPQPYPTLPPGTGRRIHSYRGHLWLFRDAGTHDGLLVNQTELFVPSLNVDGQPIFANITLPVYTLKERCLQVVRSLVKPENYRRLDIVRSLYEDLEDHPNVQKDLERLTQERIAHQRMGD

[3] = molecular target: von Hippel-Lindau disease tumor suppressor/Polycomb protein SUZ12 (Homo sapiens) (UniProt Q15022+P40337); experiment: PROTAC activity at VHL/SUZ12 degradation in MLLr AML cell line human EOL1 cells assessed as protein degradation at 1 to 1000 nM […] measured after 1 to 24 hrs by Western blot analysis; format: cell-based; settings: dose 1-1000 nM, time 1-24 hrs; method in brief: as §1
Sequence of von Hippel-Lindau disease tumor suppressor/Polycomb protein SUZ12 (Homo sapiens) (P40337 whole entry, looked up): as the sequence (P40337 whole entry partner) above
Sequence of von Hippel-Lindau disease tumor suppressor/Polycomb protein SUZ12 (Homo sapiens) (Q15022 whole entry, looked up): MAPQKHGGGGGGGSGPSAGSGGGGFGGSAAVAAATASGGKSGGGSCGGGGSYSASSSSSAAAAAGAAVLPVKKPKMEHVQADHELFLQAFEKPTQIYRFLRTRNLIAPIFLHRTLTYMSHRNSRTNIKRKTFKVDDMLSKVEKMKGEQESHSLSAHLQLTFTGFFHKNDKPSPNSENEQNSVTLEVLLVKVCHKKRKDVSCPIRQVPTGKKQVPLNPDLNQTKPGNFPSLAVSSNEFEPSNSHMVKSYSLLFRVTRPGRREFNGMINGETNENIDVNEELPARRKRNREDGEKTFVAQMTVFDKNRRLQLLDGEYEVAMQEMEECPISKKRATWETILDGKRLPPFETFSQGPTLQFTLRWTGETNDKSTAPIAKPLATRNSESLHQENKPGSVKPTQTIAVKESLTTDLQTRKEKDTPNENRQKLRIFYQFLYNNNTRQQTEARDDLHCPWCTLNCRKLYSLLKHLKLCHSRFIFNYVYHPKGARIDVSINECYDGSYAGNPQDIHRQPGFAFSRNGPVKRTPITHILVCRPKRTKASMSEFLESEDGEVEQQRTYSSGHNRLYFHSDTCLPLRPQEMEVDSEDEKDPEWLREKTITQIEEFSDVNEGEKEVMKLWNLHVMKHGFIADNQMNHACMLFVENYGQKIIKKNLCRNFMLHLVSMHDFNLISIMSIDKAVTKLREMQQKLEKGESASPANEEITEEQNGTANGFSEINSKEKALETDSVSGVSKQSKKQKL

[4] = molecular target: T1, von Hippel-Lindau disease tumor suppressor/Histone-lysine N-methyltransferase EZH2; experiment: PROTAC activity at VHL/EZH2 degradation in MLLr AML cell line human EOL1 cells assessed as protein degradation at 0.5 uM measured after 24 hrs in presence of 5 uM VHL-1 by Western blot analysis; format: cell-based
Method in brief: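 EOL-1 cells were pre-treated for 2 h with MLN4924 (0.05 μM), EPZ-6438 (5 μM) or VHL-1 (5 μM), then given 0.5 μM degrader for 24 h. EZH2 was assessed by Western blot against β-actin. Blots are representative of two biological experiments.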

[5] = molecular target: Histone-lysine N-methyltransferase 2A (Homo sapiens) (UniProt Q03164); experiment: Inhibition of human MLL1 assessed as methyltransferase activity using Nucleosomes as substrate at 10 uM by radioisotope based MT HotSpot assay relative to control
Method in brief: (§2)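 Radioisotope-based methyltransferase assay (MT HotSpot) run by a contract lab. Compound was tested at 10 μM against a panel of 20 methyltransferases, in duplicate. Values are means ± SD of two replicates.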

[6] = molecular target: Histone-lysine N-methyltransferase, H3 lysine-36 specific (Homo sapiens) (UniProt Q96L73); experiment: Inhibition of human NSD1 assessed as methyltransferase activity using Nucleosomes as substrate at 10 uM by radioisotope based MT HotSpot assay relative to control; method in brief: as §2
[7] = molecular target: PRMT5/MEP50 complex (Homo sapiens) (UniProt O14744+Q9BQA1); experiment: Inhibition of human PRMT5/MEP50 assessed as methyltransferase activity using Histone H2A as substrate at 10 uM by radioisotope based MT HotSpot assay relative to control; format: protein-complex assay; method in brief: as §2
[8] = molecular target: Protein arginine N-methyltransferase 6 (Homo sapiens) (UniProt Q96LA8); experiment: Inhibition of human PRMT6 assessed as methyltransferase activity using GST-GAR as substrate at 10 uM by radioisotope based MT HotSpot assay relative to control; method in brief: as §2
Sequence of Protein arginine N-methyltransferase 6 (Homo sapiens) (Q96LA8 whole entry, looked up): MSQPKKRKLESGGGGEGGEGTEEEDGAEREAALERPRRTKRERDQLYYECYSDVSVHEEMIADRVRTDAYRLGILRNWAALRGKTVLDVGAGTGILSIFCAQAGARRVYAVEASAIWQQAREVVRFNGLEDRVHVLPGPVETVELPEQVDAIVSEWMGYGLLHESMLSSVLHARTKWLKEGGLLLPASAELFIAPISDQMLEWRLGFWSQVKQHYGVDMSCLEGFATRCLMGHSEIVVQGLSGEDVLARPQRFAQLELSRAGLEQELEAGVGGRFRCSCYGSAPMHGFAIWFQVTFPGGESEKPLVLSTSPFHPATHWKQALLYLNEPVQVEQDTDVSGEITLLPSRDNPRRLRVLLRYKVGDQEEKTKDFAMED

[9] = molecular target: Protein arginine N-methyltransferase 8 (Homo sapiens) (UniProt Q9NR22); experiment: Inhibition of human PRMT8 assessed as methyltransferase activity using Histone H4 as substrate at 10 uM by radioisotope based MT HotSpot assay relative to control; method in brief: as §2
Sequence of Protein arginine N-methyltransferase 8 (Homo sapiens) (Q9NR22 2-394 limits assumed): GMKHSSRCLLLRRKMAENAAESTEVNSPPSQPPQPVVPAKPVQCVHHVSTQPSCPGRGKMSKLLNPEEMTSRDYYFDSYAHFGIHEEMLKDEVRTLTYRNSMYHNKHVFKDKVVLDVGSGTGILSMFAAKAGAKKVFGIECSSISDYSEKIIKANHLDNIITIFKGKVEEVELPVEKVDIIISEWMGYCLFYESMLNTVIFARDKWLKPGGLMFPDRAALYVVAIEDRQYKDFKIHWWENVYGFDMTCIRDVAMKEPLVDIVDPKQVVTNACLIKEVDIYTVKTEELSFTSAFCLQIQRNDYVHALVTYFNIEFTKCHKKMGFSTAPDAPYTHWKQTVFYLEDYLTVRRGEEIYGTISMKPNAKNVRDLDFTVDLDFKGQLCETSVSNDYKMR

[10] = molecular target: Histone-lysine N-methyltransferase SETD7 (Homo sapiens) (UniProt Q8WTS6); experiment: Inhibition of human SET7/9 assessed as methyltransferase activity using Core histone as substrate at 10 uM by radioisotope based MT HotSpot assay relative to control; method in brief: as §2
[11] = molecular target: Histone-lysine N-methyltransferase SETD2 (Homo sapiens) (UniProt Q9BYW2); experiment: Inhibition of human SETD2 assessed as methyltransferase activity using Oligo Nucleosomes as substrate at 10 uM by radioisotope based MT HotSpot assay relative to control; method in brief: as §2
[12] = molecular target: Histone-lysine N-methyltransferase SMYD3 (Homo sapiens) (UniProt Q9H7B4); experiment: Inhibition of human SMYD3 assessed as methyltransferase activity using MEKK2 as substrate at 10 uM by radioisotope based MT HotSpot assay relative to control; method in brief: as §2
Sequence of Histone-lysine N-methyltransferase SMYD3 (Homo sapiens) (Q9H7B4 whole entry): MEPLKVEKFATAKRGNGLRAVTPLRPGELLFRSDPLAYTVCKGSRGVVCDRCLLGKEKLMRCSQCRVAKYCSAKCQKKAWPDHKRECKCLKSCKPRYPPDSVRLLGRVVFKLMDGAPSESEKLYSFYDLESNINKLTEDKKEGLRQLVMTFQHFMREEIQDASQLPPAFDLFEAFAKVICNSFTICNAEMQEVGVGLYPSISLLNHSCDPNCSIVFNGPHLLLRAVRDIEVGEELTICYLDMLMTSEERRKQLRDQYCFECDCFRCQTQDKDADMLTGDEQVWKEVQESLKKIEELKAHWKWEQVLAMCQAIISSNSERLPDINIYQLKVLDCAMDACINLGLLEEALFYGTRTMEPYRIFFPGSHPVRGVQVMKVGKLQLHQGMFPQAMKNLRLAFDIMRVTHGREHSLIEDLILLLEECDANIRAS

[13] = molecular target: T1, von Hippel-Lindau disease tumor suppressor/Histone-lysine N-methyltransferase EZH2; experiment: PROTAC activity at VHL/EZH2 degradation in MLLr AML cell line human EOL1 cells assessed as protein degradation at 0.3 uM measured after 24 hrs by Western blot analysis; format: cell-based; method in brief: as §1
EOL1 = experiment: Anti-proliferative activity against human EOL1 cells assessed as cell viability measured after 5 days incubation by CCK-8 assay; format: functional, cell-based; settings: EOL1, 120 h
Method in brief: (§3)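 Cells plated at 3,000–10,000 per well and exposed to serial dilutions for 5 days at 37 °C. CCK-8 (1x) was added for 2–4 h, with absorbance read at 450 nm against a 690 nm reference. IC50 was taken from curve fits. Leukemia lines were grown in RPMI-1640, K562 in IMDM and MDA-MB-468 in DMEM, all with 10 % FBS. Values are means ± SD of two biological experiments (three for BT549 and MDA-MB-468).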

MV4-11 = experiment: Anti-proliferative activity against human MV4-11 cells assessed as cell viability measured after 5 days incubation by CCK-8 assay; format: functional, cell-based; settings: MV4-11, 120 h; method in brief: as §3
[14] = molecular target: T1, von Hippel-Lindau disease tumor suppressor/Histone-lysine N-methyltransferase EZH2; experiment: PROTAC activity at VHL/EZH2 degradation in human RS4-11 cells assessed as protein degradation at 0.3 uM measured after 24 hrs by Western blot analysis; format: cell-based; method in brief: as §1
RS4-11 = experiment: Anti-proliferative activity against human RS4-11 cells assessed as cell viability measured after 5 days incubation by CCK-8 assay; format: functional, cell-based; settings: RS4-11, 120 h; method in brief: as §3
BT-549 = experiment: Inhibition of cell growth in human BT-549 cell spheroid TNBC model assessed as reduction in size of spheroid at 2.5 to 20 uM measured after 5 days by 3D cell culture assay; format: functional, cell-based; settings: dose 2.5-20 µM, time 5.0 day
Method in brief: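 BT549 cells were coated with nanoshuttle (1 μL per 2000 cells, 24 h) and magnetically levitated in low-adhesion plates. They were grown 7 days at 37 °C until a single solid spheroid formed, then treated 5 d with compound or DMSO. Spheroid area was measured from images, and viability by CellTiter-Glo 3D. Data are means ± SD of three biological experiments, analysed by one-way ANOVA.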

[15] = Cmax in mouse at 50 mg/kg, ip measured after 4 hrs; format: ADME, organism-based; settings: in vivo
[16] = Plasma concentration in mouse at 50 mg/kg, ip measured after 9 hrs; settings: in vivo
[17] = molecular target: Histone-lysine N-methyltransferase EHMT1 (Homo sapiens) (UniProt Q9H9B1); experiment: Inhibition of human GLP assessed as methyltransferase activity using Histone H3 as substrate at 10 uM by radioisotope based MT HotSpot assay relative to control
Sequence of Histone-lysine N-methyltransferase EHMT1 (Homo sapiens) (Q9H9B1 whole entry, looked up): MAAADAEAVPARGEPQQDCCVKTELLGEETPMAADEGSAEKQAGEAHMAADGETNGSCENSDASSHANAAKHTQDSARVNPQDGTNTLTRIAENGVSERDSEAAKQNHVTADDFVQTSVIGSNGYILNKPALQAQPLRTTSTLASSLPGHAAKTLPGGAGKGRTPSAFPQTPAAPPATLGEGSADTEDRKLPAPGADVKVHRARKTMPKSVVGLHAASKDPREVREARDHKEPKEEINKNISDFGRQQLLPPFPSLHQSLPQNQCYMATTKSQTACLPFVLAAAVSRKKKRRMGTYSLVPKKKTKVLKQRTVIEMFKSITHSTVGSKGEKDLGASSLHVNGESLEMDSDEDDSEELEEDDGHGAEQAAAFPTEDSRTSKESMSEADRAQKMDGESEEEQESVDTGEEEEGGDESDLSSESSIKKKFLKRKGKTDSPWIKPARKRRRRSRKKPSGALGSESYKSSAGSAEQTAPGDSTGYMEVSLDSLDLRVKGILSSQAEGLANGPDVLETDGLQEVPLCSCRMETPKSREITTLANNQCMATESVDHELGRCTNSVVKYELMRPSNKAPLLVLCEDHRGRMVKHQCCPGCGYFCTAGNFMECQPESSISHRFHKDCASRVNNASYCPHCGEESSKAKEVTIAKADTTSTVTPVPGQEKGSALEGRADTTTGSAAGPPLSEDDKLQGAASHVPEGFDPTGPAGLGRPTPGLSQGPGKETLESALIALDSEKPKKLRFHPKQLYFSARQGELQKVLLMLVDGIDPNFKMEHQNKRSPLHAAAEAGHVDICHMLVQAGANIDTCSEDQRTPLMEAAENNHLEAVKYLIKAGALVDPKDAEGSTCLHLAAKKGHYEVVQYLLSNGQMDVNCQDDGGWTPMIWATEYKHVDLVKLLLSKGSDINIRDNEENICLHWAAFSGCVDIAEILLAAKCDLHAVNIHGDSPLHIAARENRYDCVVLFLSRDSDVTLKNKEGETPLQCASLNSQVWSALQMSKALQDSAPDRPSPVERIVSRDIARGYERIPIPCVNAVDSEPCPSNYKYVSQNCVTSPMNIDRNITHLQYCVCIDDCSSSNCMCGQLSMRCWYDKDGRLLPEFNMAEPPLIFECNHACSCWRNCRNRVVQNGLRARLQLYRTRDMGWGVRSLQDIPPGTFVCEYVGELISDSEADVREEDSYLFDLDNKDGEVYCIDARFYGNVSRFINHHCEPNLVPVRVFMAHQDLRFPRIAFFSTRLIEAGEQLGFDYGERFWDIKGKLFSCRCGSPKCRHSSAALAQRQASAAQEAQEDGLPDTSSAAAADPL

[18] = molecular target: Histone-lysine N-methyltransferase SUV39H2 (Homo sapiens) (UniProt Q9H5I1); experiment: Inhibition of human SUV39H2 assessed as methyltransferase activity using Histone H3 as substrate at 10 uM by radioisotope based MT HotSpot assay relative to control

T1 sequence (P40337 whole entry, looked up): as the sequence (P40337 whole entry partner) above
T1 sequence (Q15910 whole entry, looked up): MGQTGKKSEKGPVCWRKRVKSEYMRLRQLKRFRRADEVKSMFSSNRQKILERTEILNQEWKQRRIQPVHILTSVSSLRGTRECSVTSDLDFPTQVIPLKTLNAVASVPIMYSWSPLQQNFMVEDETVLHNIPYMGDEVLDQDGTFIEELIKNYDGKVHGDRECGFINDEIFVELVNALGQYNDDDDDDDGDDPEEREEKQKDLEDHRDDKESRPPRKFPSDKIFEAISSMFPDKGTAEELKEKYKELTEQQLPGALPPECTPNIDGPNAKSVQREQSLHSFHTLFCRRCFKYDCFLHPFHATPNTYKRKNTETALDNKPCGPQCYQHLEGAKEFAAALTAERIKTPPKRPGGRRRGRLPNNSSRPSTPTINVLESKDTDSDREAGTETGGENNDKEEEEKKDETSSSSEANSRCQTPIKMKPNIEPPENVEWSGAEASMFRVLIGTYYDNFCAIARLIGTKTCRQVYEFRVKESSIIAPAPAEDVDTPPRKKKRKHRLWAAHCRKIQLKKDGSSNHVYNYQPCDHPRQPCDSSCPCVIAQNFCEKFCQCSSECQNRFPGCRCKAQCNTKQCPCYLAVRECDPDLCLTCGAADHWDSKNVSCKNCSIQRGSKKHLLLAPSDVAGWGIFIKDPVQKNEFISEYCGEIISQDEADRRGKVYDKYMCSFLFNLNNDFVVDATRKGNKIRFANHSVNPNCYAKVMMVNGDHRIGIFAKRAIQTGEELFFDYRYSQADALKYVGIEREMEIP

For `CCN(c1cc(-c2ccc(CN3CCN(CCC(=O)NCCCCCCCCCCC(=O)N[C@H](C(=O)N4C[C@H](O)C[C@H]4C(=O)NCc4ccc(-c5scnc5C)cc4)C(C)(C)C)CC3)cc2)cc(C(=O)NCc2c(C)cc(C)[nH]c2=O)c1C)C1CCOCC1`, the Activity [1] was 100%, the Activity [2] was “Active” and the Activity [3] was “Active”. The Activity [4] was “inactive”, the inhibition [5] was < 50% and the inhibition [6] was < 50%. The inhibition [7] was < 50%, the inhibition [8] was < 50% and the inhibition [9] was < 50%. For the same compound, the inhibition [10] was < 50%, the inhibition [11] was < 50% and the inhibition [12] was < 50%. It also gave an Activity [13] of 100%, an IC50 (EOL1) of 110 nM and an IC50 (MV4-11) of 170 nM. The Activity [14] was “Active”, the IC50 (RS4-11) was 410 nM and the inhibition (BT-549) was “Active”. The Cmax [15] was 3.9 µM, the plasma concentration [16] was “Stable” and the inhibition [17] was < 50%. For the same compound, the inhibition [18] was < 50%.

Source: ChEMBL document CHEMBL5543089, “Discovery of a novel, highly potent EZH2 PROTAC degrader for targeting non-canonical oncogenic functions of EZH2” (Eur J Med Chem, 2024)
